Results reported in ChEMBL document CHEMBL3091412, “Discovery of an irreversible HCV NS5B polymerase inhibitor” (Bioorg Med Chem Lett, 2013).

Columns and labels:
[1] = test system: Hepatitis C virus; experiment: Antiviral activity against HCV Con1 in eplicon cells after 3 days by RT-PCR analysis; assay type: functional, organism-based, Hepacivirus hominis; conditions: isolate Con1, 72 h
How it was run: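 HCV 1b-Con1 replicon cells seeded at 5000 cells/well one day before treatment; inhibitor in DMSO added as 10 serial twofold dilutions in duplicate (final 0.5% DMSO, 5% FBS). Harvested 3 days post dosing; replicon RNA quantified by real-time RT-PCR (Taqman), GAPDH RNA as endogenous control; EC50 calculated.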

[2] = Irreversible inhibition of HCV1b NS5B delta21 polymerase by radiolabeled nucleotide incorporation assay; design: species or system Hepatitis C virus subtype 1b
[3] = test system: Rattus norvegicus; experiment: Toxicity in rat at 10 to 500 mg/kg measured up to 2 weeks; assay type: organism-based; design: dose 10-500 mg/kg; conditions: in vivo, 336 h
[4] = test system: Rattus norvegicus; experiment: Toxicity in rat assessed as mortality at 250 to 2000 mg/kg measured up to 1 day; assay type: organism-based; design: dose 250-2000 mg/kg; conditions: in vivo, 24 h
How it was run: (§1)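 Single-dose rat toxicity study with dose groups of 250, 500, 1000 and 2000 mg/kg. Animals were monitored for clinical signs of toxicity, including stool appearance, and for mortality.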

[5] = test system: Rattus norvegicus; experiment: Toxicity in rat assessed as soft and mucoid stool at 1000 to 2000 mg/kg measured up to 1 day; assay type: organism-based; design: dose 1000-2000 mg/kg; conditions: in vivo, 24 h; how it was run: as §1
[6] = test system: Salmonella typhimurium; experiment: Induction of mutagenicity in Salmonella Typhimurium TA 100 by mini-Ames assay; assay type: toxicity, organism-based; conditions: salmonella enterica subsp. enterica serovar typhimurium
How it was run: (§2)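 Mini-Ames mutagenicity test against Salmonella strains TA 97a, TA 100 and TA 102.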

[7] = test system: Salmonella typhimurium; experiment: Induction of mutagenicity in Salmonella Typhimurium TA 102 by mini-Ames assay; assay type: toxicity, organism-based; conditions: salmonella enterica subsp. enterica serovar typhimurium; how it was run: as §2
[8] = test system: Salmonella typhimurium; experiment: Induction of mutagenicity in Salmonella Typhimurium TA 97a by mini-Ames assay; assay type: toxicity, organism-based; conditions: salmonella enterica subsp. enterica serovar typhimurium; how it was run: as §2
[9] = biological target: hERG (KCNH2) (Homo sapiens, UniProt Q12809); experiment: Inhibition of human ERG at 2 uM by voltage clamp assay
[10] = biological target: T1, Cytochrome P450 2D6 (Homo sapiens, UniProt P10635); experiment: Inhibition of CYP2D6 in human liver microsomes measured after compound pre-incubation; assay type: ADME
How it was run: (§3)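 Human liver microsomes; CYP inhibition measured with compound added concurrently or after pre-incubation; concentration inhibiting 50% of enzyme activity determined.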

[11] = biological target: T2, Cytochrome P450 2D4 (Rattus norvegicus, UniProt Q64680); experiment: Inhibition of rat CYP2D4 measured after compound pre-incubation; assay type: ADME
T2 sequence (Q64680 whole entry): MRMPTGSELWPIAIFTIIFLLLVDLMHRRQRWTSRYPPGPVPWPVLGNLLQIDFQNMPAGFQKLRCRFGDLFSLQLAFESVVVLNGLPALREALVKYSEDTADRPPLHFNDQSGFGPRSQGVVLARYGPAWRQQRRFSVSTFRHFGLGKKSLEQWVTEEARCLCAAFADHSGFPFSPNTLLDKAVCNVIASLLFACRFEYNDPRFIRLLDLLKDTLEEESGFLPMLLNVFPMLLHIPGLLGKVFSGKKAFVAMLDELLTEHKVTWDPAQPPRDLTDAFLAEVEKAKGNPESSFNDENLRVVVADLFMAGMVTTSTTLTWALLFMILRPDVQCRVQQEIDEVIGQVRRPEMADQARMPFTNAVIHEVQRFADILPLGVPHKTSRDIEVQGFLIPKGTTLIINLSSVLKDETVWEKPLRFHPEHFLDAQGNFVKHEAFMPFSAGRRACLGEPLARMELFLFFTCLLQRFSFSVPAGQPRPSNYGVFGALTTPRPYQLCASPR

[12] = biological target: T3, Cytochrome P450 2C19 (Homo sapiens, UniProt P33261); experiment: Inhibition of […] in human liver microsomes measured after compound pre-incubation; assay type: ADME
[13] = biological target: T4, Cytochrome P450 2C9 (Homo sapiens, UniProt P11712); experiment: Inhibition of CYP2C9 in human liver microsomes measured after compound pre-incubation; assay type: ADME; how it was run: as §3
[14] = biological target: T5, Cytochrome P450 2C8 (Homo sapiens, UniProt P10632); experiment: Inhibition of CYP2C8 in human liver microsomes measured after compound pre-incubation; assay type: ADME; how it was run: as §3
T5 sequence (P10632 whole entry): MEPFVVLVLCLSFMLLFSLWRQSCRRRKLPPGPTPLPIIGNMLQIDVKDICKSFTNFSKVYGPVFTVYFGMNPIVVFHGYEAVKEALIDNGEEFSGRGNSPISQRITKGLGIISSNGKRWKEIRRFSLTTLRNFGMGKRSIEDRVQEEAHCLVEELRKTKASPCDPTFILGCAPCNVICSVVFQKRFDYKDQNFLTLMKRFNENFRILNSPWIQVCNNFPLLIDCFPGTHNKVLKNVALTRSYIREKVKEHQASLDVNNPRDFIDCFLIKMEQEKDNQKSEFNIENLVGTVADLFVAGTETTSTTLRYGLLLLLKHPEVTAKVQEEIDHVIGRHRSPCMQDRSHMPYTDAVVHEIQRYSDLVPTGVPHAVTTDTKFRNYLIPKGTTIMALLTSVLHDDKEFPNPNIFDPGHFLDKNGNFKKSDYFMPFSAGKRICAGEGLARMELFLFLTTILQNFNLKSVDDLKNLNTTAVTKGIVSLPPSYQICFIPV

[15] = biological target: T6, Cytochrome P450 1A2 (Homo sapiens, UniProt P05177); experiment: Inhibition of CYP1A2 in human liver microsomes measured after compound pre-incubation; assay type: ADME; how it was run: as §3
T6 sequence (P05177 whole entry): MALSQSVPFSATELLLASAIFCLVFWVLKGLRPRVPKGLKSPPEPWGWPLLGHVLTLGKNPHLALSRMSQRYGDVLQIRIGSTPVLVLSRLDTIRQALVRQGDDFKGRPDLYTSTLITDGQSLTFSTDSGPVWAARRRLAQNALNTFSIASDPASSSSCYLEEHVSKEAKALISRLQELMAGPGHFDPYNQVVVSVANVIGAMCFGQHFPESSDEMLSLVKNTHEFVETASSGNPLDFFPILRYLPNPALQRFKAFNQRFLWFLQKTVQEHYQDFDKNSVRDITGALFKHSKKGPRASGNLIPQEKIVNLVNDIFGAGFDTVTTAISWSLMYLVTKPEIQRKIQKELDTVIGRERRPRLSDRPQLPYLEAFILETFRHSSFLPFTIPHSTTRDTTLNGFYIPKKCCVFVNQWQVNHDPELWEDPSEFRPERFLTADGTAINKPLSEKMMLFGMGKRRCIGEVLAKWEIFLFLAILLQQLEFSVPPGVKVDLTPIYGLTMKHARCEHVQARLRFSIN

[16] = biological target: T7, Cytochrome P450 3A4 (Homo sapiens, UniProt P08684); experiment: Inhibition of CYP3A4 in human liver microsomes measured after compound pre-incubation; assay type: ADME; how it was run: as §3
[17] = biological target: T1, Cytochrome P450 2D6; experiment: Inhibition of CYP2D6 in human liver microsomes measured after concurrent incubation; assay type: ADME; how it was run: as §3
[18] = biological target: T2, Cytochrome P450 2D4; experiment: Inhibition of rat CYP2D4 measured after concurrent incubation; assay type: ADME
[19] = biological target: T3, Cytochrome P450 2C19; experiment: Inhibition of […] in human liver microsomes measured after concurrent incubation; assay type: ADME
[20] = biological target: T4, Cytochrome P450 2C9; experiment: Inhibition of CYP2C9 in human liver microsomes measured after concurrent incubation; assay type: ADME; how it was run: as §3
[21] = biological target: T5, Cytochrome P450 2C8; experiment: Inhibition of CYP2C8 in human liver microsomes measured after concurrent incubation; assay type: ADME; how it was run: as §3
[22] = biological target: T6, Cytochrome P450 1A2; experiment: Inhibition of CYP1A2 in human liver microsomes measured after concurrent incubation; assay type: ADME; how it was run: as §3
[23] = biological target: T7, Cytochrome P450 3A4; experiment: Inhibition of CYP3A4 in human liver microsomes measured after concurrent incubation; assay type: ADME; how it was run: as §3
[24] = test system: Cynomolgus monkey; experiment: Drug metabolism in cynomolgus monkey assessed as sulfate conjugate formation administered as single oral dose; assay type: ADME, organism-based, Macaca fascicularis; conditions: in vivo
How it was run: (§4)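 Radiolabeled [3H] compound given as single oral dose to monkey; bile and urine excretion and metabolites profiled, including parent fraction in bile and glutathione or sulfate conjugates.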

[25] = test system: Cynomolgus monkey; experiment: Drug metabolism in cynomolgus monkey assessed as glutathione conjugate formation administered as single oral dose; assay type: ADME, organism-based, Macaca fascicularis; conditions: in vivo; how it was run: as §4
[26] = Drug excretion in cynomolgus monkey bile assessed as parent compound administered as single oral dose; assay type: ADME, Macaca fascicularis; conditions: read-out: Drug excretion; how it was run: as §4
[27] = Cmax in fed cynomolgus monkey at 100 mg/kg, po; assay type: ADME, organism-based, Macaca fascicularis; design: dose 100 mg/kg, route oral; conditions: in vivo
How it was run: (§5)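 Given orally as crystalline sodium salt to fed male Sprague Dawley rats (30–500 mg/kg) or fed male Cynomolgus monkeys (10–100 mg/kg) to assess dose exposure; plasma AUC and Cmax determined.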

[28] = Cmax in fed cynomolgus monkey at 30 mg/kg, po; assay type: ADME, organism-based, Macaca fascicularis; design: dose 30 mg/kg, route oral; conditions: in vivo; how it was run: as §5
[29] = Cmax in fed cynomolgus monkey at 10 mg/kg, po; assay type: ADME, organism-based, Macaca fascicularis; design: dose 10 mg/kg, route oral; conditions: in vivo; how it was run: as §5
[30] = Cmax in fed Sprague-Dawley rat at 500 mg/kg, po; assay type: ADME, organism-based; design: dose 500 mg/kg, route oral; conditions: in vivo; how it was run: as §5
[31] = Cmax in fed Sprague-Dawley rat at 250 mg/kg, po; assay type: ADME, organism-based; design: dose 250 mg/kg, route oral; conditions: in vivo; how it was run: as §5
[32] = Cmax in fed Sprague-Dawley rat at 100 mg/kg, po; assay type: ADME, organism-based; design: dose 100 mg/kg, route oral; conditions: in vivo; how it was run: as §5
[33] = Cmax in fed Sprague-Dawley rat at 30 mg/kg, po; assay type: ADME, organism-based; design: dose 30 mg/kg, route oral; conditions: in vivo; how it was run: as §5
[34] = AUC in fed cynomolgus monkey at 100 mg/kg, po; assay type: ADME, organism-based, Macaca fascicularis; design: dose 100 mg/kg, route oral; conditions: plasma; how it was run: as §5
[35] = AUC in fed cynomolgus monkey at 30 mg/kg, po; assay type: ADME, organism-based, Macaca fascicularis; design: dose 30 mg/kg, route oral; conditions: plasma; how it was run: as §5
[36] = AUC in fed cynomolgus monkey at 10 mg/kg, po; assay type: ADME, organism-based, Macaca fascicularis; design: dose 10 mg/kg, route oral; conditions: plasma; how it was run: as §5
[37] = AUC in fed Sprague-Dawley rat at 500 mg/kg, po; assay type: ADME, organism-based; design: dose 500 mg/kg, route oral; conditions: plasma; how it was run: as §5
[38] = AUC in fed Sprague-Dawley rat at 250 mg/kg, po; assay type: ADME, organism-based; design: dose 250 mg/kg, route oral; conditions: plasma; how it was run: as §5
[39] = AUC in fed Sprague-Dawley rat at 100 mg/kg, po; assay type: ADME, organism-based; design: dose 100 mg/kg, route oral; conditions: plasma; how it was run: as §5
[40] = AUC in fed Sprague-Dawley rat at 30 mg/kg, po; assay type: ADME, organism-based; design: dose 30 mg/kg, route oral; conditions: plasma; how it was run: as §5

T7 sequence (P08684 whole entry): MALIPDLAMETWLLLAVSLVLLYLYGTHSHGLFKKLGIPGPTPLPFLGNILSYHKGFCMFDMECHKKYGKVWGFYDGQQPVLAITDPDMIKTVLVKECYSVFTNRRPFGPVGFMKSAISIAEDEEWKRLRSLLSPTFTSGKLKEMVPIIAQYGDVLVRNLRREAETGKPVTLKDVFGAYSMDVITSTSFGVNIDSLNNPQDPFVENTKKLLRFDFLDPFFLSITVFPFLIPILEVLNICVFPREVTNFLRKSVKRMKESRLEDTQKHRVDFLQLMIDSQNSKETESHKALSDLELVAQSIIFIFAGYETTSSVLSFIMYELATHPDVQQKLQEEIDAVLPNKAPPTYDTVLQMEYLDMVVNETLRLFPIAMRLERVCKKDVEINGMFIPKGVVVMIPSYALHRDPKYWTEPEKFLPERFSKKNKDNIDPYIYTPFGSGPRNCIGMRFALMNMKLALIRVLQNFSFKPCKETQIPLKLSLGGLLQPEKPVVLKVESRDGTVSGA
T1 sequence (P10635 whole entry): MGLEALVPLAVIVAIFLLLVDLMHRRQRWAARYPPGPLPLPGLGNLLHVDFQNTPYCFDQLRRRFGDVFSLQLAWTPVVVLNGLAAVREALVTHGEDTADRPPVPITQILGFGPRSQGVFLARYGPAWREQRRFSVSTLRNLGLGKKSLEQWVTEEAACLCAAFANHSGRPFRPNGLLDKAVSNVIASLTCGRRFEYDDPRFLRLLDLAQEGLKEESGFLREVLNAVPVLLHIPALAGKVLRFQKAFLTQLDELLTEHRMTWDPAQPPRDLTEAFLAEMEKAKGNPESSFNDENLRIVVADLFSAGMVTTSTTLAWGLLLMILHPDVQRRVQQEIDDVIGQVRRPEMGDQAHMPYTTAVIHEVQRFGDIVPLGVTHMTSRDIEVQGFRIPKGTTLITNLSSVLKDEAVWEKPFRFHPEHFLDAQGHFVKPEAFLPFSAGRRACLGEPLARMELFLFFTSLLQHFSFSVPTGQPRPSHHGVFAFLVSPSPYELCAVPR
T3 sequence (P33261 whole entry): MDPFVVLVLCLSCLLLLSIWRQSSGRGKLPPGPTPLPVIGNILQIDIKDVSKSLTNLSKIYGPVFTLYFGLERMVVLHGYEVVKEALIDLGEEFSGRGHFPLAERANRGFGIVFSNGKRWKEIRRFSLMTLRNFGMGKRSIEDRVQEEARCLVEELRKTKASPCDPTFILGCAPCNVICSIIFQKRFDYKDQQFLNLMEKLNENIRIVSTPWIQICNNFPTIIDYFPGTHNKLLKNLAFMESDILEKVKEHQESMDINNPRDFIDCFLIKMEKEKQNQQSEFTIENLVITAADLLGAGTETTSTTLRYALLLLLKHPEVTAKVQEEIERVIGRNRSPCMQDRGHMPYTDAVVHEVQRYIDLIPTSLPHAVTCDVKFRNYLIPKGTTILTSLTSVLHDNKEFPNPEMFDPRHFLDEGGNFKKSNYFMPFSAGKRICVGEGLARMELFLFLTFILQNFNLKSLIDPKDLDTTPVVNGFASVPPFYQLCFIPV
T4 sequence (P11712 whole entry): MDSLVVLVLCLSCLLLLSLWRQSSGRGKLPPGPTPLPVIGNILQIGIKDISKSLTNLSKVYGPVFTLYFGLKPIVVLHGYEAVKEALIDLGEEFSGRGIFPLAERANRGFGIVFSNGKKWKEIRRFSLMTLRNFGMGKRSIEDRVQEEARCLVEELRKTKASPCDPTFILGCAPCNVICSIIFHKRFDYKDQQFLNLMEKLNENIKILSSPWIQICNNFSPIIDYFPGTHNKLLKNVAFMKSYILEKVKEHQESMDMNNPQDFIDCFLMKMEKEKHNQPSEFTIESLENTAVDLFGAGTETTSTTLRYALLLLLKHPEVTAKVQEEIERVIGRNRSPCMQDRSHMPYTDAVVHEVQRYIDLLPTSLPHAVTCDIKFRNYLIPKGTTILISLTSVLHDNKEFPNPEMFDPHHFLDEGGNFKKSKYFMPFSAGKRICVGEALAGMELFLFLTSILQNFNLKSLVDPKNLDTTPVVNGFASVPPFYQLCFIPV
Chain of hERG (KCNH2) (Q12809 whole entry): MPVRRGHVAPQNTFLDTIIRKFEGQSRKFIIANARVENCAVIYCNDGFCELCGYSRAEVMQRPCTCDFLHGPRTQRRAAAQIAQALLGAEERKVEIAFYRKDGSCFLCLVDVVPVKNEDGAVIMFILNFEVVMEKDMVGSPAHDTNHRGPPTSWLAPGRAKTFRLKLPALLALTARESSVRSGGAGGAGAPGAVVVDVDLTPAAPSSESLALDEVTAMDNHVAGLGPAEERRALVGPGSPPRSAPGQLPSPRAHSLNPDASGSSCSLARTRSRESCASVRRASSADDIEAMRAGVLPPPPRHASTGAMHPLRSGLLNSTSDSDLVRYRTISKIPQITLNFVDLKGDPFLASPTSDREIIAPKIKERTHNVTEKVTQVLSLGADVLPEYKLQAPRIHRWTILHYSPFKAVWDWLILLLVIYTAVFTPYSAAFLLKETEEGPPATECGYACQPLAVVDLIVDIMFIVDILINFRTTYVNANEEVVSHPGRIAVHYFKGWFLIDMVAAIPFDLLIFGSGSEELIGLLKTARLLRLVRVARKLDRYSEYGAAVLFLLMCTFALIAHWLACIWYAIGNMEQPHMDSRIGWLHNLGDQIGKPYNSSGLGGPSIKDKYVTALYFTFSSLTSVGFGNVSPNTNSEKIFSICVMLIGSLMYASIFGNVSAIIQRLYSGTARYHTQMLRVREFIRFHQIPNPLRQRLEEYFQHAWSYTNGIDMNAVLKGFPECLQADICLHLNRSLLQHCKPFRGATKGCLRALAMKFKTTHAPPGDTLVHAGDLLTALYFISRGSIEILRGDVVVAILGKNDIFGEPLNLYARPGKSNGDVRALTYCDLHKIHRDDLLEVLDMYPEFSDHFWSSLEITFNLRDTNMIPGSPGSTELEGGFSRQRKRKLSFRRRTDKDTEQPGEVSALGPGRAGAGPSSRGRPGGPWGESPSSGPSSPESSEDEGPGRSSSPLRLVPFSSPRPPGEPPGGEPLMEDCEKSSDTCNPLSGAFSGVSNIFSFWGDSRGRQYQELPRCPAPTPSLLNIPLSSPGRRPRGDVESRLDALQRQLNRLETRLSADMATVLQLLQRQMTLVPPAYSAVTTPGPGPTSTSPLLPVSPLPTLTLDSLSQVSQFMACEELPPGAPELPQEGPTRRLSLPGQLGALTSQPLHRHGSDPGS

## Cc1cc2c(-c3ccc[nH]c3=O)c(C(=O)O)n(Cc3cc4ccc(F)cc4nc3Cl)c2cc1F
[1]
  EC50: 0.02 µM
[2]
  IC50: 0.02 µM

## Cc1cc2c(-c3ccc[nH]c3=O)c(C(=O)O)n(Cc3cc4ccccc4nc3Cl)c2cc1F
[3]
  Activity: Non-toxic
[4]
  Activity: Non-toxic
[5]
  Activity: Toxic
[6]
  Activity: Non-toxic
[7]
  Activity: Non-toxic
[8]
  Activity: Non-toxic
[9]
  inhibition at 2 µM: 6%
[10]
  IC50: > 50 µM
[11]
  IC50: > 50 µM
[12]
  IC50: > 50 µM
[13]
  IC50: > 50 µM
[14]
  IC50: 30 µM
[15]
  IC50: > 50 µM
[16]
  IC50: > 50 µM
[17]
  IC50: > 50 µM
[18]
  IC50: > 50 µM
[19]
  IC50: > 50 µM
[20]
  IC50: > 50 µM
[21]
  IC50: 21 µM
[22]
  IC50: > 50 µM
[23]
  IC50: > 50 µM
[24]
  Stability: Stable
[25]
  Stability: Stable
[26]
  dose excreted: 81%
[27]
  Cmax: 2 µM
[28]
  Cmax: 1.3 µM
[29]
  Cmax: 0.9 µM
[30]
  Cmax: 65 µM
[31]
  Cmax: 66 µM
[32]
  Cmax: 32 µM
[33]
  Cmax: 21 µM
[34]
  AUC: 17 µM·h
[35]
  AUC: 15 µM·h
[36]
  AUC: 9 µM·h
[37]
  AUC: 1040 µM·h
[38]
  AUC: 1090 µM·h
[39]
  AUC: 375 µM·h
[40]
  AUC: 176 µM·h
[1]
  EC50: 0.003 µM
[2]
  IC50: 0.013 µM
